Structures are written as SMILES. pEC50: −log10 of the molar value. Where a SMILES comes first, the peptide text is derived from it.

The species entered for one experiment is Homo sapiens. Description: Selectivity ratio of EC50 for human OX2 receptor to EC50 for human OX1 receptor.
The target of the next experiment is T1, Orexin receptor type 2 (Homo sapiens, UniProt O43614).
T1 sequence (O43614 whole entry): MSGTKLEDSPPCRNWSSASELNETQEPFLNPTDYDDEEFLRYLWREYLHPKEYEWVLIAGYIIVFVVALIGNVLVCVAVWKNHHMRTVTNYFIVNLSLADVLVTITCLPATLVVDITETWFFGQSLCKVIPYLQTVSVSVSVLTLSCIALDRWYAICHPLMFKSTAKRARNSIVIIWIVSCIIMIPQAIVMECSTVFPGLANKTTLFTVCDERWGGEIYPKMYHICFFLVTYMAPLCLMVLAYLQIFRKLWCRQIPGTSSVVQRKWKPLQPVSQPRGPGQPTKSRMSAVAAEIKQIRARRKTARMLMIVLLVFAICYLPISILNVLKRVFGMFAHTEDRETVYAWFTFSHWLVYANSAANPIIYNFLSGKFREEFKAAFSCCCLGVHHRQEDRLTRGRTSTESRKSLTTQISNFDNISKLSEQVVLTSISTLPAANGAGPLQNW
Briefly: Agonist activity at human OX2 receptor overexpressed in CHO-RD-HGA16 cells assessed as calcium mobilization after 15 mins by fluorescence assay. In kind it is functional, cell-based.

Experiment [1] has as its target T2, Orexin/Hypocretin receptor type 1 (Homo sapiens, UniProt O43613).
T2 sequence (O43613 whole entry): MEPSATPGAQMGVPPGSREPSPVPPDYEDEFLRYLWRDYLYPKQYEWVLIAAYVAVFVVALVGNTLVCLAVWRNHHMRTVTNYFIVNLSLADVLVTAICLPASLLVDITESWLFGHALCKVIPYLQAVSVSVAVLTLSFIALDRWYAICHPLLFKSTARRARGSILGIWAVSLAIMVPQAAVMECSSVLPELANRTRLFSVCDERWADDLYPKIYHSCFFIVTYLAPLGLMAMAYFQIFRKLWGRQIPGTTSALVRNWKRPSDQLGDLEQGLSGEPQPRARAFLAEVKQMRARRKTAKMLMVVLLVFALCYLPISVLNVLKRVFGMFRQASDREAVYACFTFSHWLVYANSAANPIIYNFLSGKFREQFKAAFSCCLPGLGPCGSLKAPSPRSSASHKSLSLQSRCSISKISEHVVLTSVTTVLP
Briefly: Agonist activity at human OX1 receptor overexpressed in CHO-RD-HGA16 cells assessed as calcium mobilization after 15 mins by fluorescence assay. In kind it is functional, cell-based. The procedure, abridged:
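EC50 from 8-point half-log concentration-response curves. Values are means of at least three independent experiments in duplicate, with SEM, or means of two independent duplicate experiments.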
Background: Calcium assays in cells follow changes in intracellular calcium, usually with a dye or a luminescent sensor.

For `CC[C@H](C)[C@H](NC(=O)CNC(=O)[C@H](C)NC(=O)[C@H](C)NC(=O)[C@H](Cc1cnc[nH]1)NC(=O)[C@H](CC(N)=O)NC(=O)CNC(=O)[C@H](C)NC(=O)CNC(=O)[C@H](Cc1cnc[nH]1)NC(=O)[C@H](CC(C)C)NC(=O)[C@H](CC(C)C)NC(=O)[C@H](CCC(=O)O)NC(=O)[C@@H]1CCCN1)C(=O)N[C@@H](CC(C)C)C(=O)N[C@H](C(=O)N[C@@H](CC(C)C)C(N)=O)[C@@H](C)O` (H-PELLHGAGNHAAGILTL-NH2), in the experiment filed under Homo sapiens, the Ratio EC50 came out at 2.4. Moreover, the pEC50 was 5.49 at Orexin receptor type 2 and 5.86 in experiment [1].
For `CC[C@H](C)[C@H](NC(=O)CNC(=O)[C@H](C)NC(=O)[C@H](C)NC(=O)[C@H](Cc1cnc[nH]1)NC(=O)[C@H](CC(N)=O)NC(=O)CNC(=O)[C@H](CO)NC(=O)[C@H](C)NC(=O)[C@H](CCC(N)=O)NC(=O)[C@H](CC(C)C)NC(=O)[C@H](CC(C)C)NC(=O)[C@H](CCCNC(=N)N)NC(=O)[C@H](CCC(N)=O)NC(=O)[C@H](CC(C)C)NC(=O)[C@@H](N)CCCNC(=N)N)C(=O)N[C@@H](CC(C)C)C(=O)N[C@H](C(=O)N[C@@H](CCSC)C(N)=O)[C@@H](C)O` (H-RLQRLLQASGNHAAGILTM-NH2), the Ratio EC50 in the experiment filed under Homo sapiens was found to be 0.7. Further, the pEC50 was 7.00 on Orexin receptor type 2 and 6.84 in experiment [1].
For `CC[C@H](C)[C@H](NC(=O)CNC(=O)[C@H](C)NC(=O)[C@H](C)NC(=O)[C@H](Cc1cnc[nH]1)NC(=O)[C@H](CC(N)=O)NC(=O)CNC(=O)[C@H](C)NC(=O)CNC(=O)[C@H](Cc1cnc[nH]1)NC(=O)[C@H](CC(C)C)NC(=O)[C@H](CC(C)C)NC(=O)[C@H](C)NC(=O)[C@@H](N)Cc1ccc(O)cc1)C(=O)N[C@@H](CC(C)C)C(=O)N[C@H](C(=O)N[C@@H](CC(C)C)C(N)=O)[C@@H](C)O` (H-YALLHGAGNHAAGILTL-NH2), the Ratio EC50 in the experiment filed under Homo sapiens is 5.6. Besides, the pEC50 on Orexin receptor type 2 is 6.36; in experiment [1], 7.10.
On to `CC[C@H](C)[C@H](NC(=O)CNC(=O)[C@H](C)NC(=O)[C@H](C)NC(=O)[C@H](Cc1cnc[nH]1)NC(=O)[C@H](CC(N)=O)NC(=O)CNC(=O)[C@H](C)NC(=O)CNC(=O)[C@H](Cc1cnc[nH]1)NC(=O)[C@H](CC(C)C)NC(=O)[C@H](C)NC(=O)[C@H](CCC(=O)O)NC(=O)[C@@H](N)Cc1ccc(O)cc1)C(=O)N[C@@H](CC(C)C)C(=O)N[C@H](C(=O)N[C@@H](CC(C)C)C(N)=O)[C@@H](C)O` (H-YEALHGAGNHAAGILTL-NH2), for which the Ratio EC50 in the experiment filed under Homo sapiens worked out at 8.9. The figures for the pEC50 (at Orexin receptor type 2; in experiment [1]) were 5.72 and 6.67, respectively.
For `CC[C@H](C)[C@H](NC(=O)CNC(=O)[C@H](C)NC(=O)[C@H](C)NC(=O)[C@H](Cc1cnc[nH]1)NC(=O)[C@H](CC(N)=O)NC(=O)CNC(=O)[C@H](C)NC(=O)CNC(=O)[C@H](Cc1cnc[nH]1)NC(=O)[C@H](C)NC(=O)[C@H](CC(C)C)NC(=O)[C@H](CCC(=O)O)NC(=O)[C@@H](N)Cc1ccc(O)cc1)C(=O)N[C@@H](CC(C)C)C(=O)N[C@H](C(=O)N[C@@H](CC(C)C)C(N)=O)[C@@H](C)O` (H-YELAHGAGNHAAGILTL-NH2), in that order: 2.4, 5.11 and 5.49.
Consider `CC[C@H](C)[C@H](NC(=O)CNC(=O)[C@H](C)NC(=O)[C@H](C)NC(=O)[C@H](Cc1cnc[nH]1)NC(=O)[C@H](CC(N)=O)NC(=O)CNC(=O)[C@H](C)NC(=O)CNC(=O)[C@H](C)NC(=O)[C@H](CC(C)C)NC(=O)[C@H](CC(C)C)NC(=O)[C@H](CCC(=O)O)NC(=O)[C@@H](N)Cc1ccc(O)cc1)C(=O)N[C@@H](CC(C)C)C(=O)N[C@H](C(=O)N[C@@H](CC(C)C)C(N)=O)[C@@H](C)O` (H-YELLAGAGNHAAGILTL-NH2), for which the Ratio EC50 in the experiment filed under Homo sapiens turned out to be 3.9. In addition, the pEC50 is 5.72 at Orexin receptor type 2 and 6.31 in experiment [1].
For `CC[C@H](C)[C@H](NC(=O)CNC(=O)[C@H](C)NC(=O)[C@H](C)NC(=O)[C@H](Cc1cnc[nH]1)NC(=O)[C@H](CC(N)=O)NC(=O)CNC(=O)[C@H](C)NC(=O)[C@H](C)NC(=O)[C@H](Cc1cnc[nH]1)NC(=O)[C@H](CC(C)C)NC(=O)[C@H](CC(C)C)NC(=O)[C@H](CCC(=O)O)NC(=O)[C@@H](N)Cc1ccc(O)cc1)C(=O)N[C@@H](CC(C)C)C(=O)N[C@H](C(=O)N[C@@H](CC(C)C)C(N)=O)[C@@H](C)O` (H-YELLHAAGNHAAGILTL-NH2), in that order: 3.4, 5.84 and 6.37.
In the case of `CC[C@H](C)[C@H](NC(=O)CNC(=O)[C@H](C)NC(=O)[C@H](C)NC(=O)[C@H](Cc1cnc[nH]1)NC(=O)[C@H](CC(N)=O)NC(=O)[C@H](C)NC(=O)[C@H](C)NC(=O)CNC(=O)[C@H](Cc1cnc[nH]1)NC(=O)[C@H](CC(C)C)NC(=O)[C@H](CC(C)C)NC(=O)[C@H](CCC(=O)O)NC(=O)[C@@H](N)Cc1ccc(O)cc1)C(=O)N[C@@H](CC(C)C)C(=O)N[C@H](C(=O)N[C@@H](CC(C)C)C(N)=O)[C@@H](C)O` (H-YELLHGAANHAAGILTL-NH2), the Ratio EC50 in the experiment filed under Homo sapiens was 1.3. The pEC50 on Orexin receptor type 2 is 5.87; in experiment [1] it was 5.98.
With `CC[C@H](C)[C@H](NC(=O)CNC(=O)[C@H](C)NC(=O)[C@H](C)NC(=O)[C@H](Cc1cnc[nH]1)NC(=O)[C@H](C)NC(=O)CNC(=O)[C@H](C)NC(=O)CNC(=O)[C@H](Cc1cnc[nH]1)NC(=O)[C@H](CC(C)C)NC(=O)[C@H](CC(C)C)NC(=O)[C@H](CCC(=O)O)NC(=O)[C@@H](N)Cc1ccc(O)cc1)C(=O)N[C@@H](CC(C)C)C(=O)N[C@H](C(=O)N[C@@H](CC(C)C)C(N)=O)[C@@H](C)O` (H-YELLHGAGAHAAGILTL-NH2), the Ratio EC50 in the experiment listed under Homo sapiens came out at 0.8. Besides, the pEC50 on Orexin receptor type 2 is 5.63; in experiment [1] it was 5.51.
As to `CC[C@H](C)[C@H](NC(=O)CNC(=O)[C@H](C)NC(=O)[C@H](C)NC(=O)[C@H](C)NC(=O)[C@H](CC(N)=O)NC(=O)CNC(=O)[C@H](C)NC(=O)CNC(=O)[C@H](Cc1cnc[nH]1)NC(=O)[C@H](CC(C)C)NC(=O)[C@H](CC(C)C)NC(=O)[C@H](CCC(=O)O)NC(=O)[C@@H](N)Cc1ccc(O)cc1)C(=O)N[C@@H](CC(C)C)C(=O)N[C@H](C(=O)N[C@@H](CC(C)C)C(N)=O)[C@@H](C)O` (H-YELLHGAGNAAAGILTL-NH2), in the experiment listed under Homo sapiens, the Ratio EC50 came out at 0.5. Further, the figures for the pEC50 (on Orexin receptor type 2; in experiment [1]) were 5.80 and 5.51, respectively.
For the compound `CC[C@H](C)[C@H](NC(=O)CNC(=O)[C@H](C)NC(=O)[C@H](C)NC(=O)[C@H](Cc1cnc[nH]1)NC(=O)[C@H](CC(N)=O)NC(=O)CNC(=O)[C@H](C)NC(=O)[C@@H]1CCCN1C(=O)[C@H](Cc1cnc[nH]1)NC(=O)[C@H](CC(C)C)NC(=O)[C@H](CC(C)C)NC(=O)[C@H](CCC(=O)O)NC(=O)[C@@H](N)Cc1ccc(O)cc1)C(=O)N[C@@H](CC(C)C)C(=O)N[C@H](C(=O)N[C@@H](CC(C)C)C(N)=O)[C@@H](C)O` (H-YELLHPAGNHAAGILTL-NH2), the Ratio EC50 in the experiment filed under Homo sapiens stood at 0.9. Also, the results for the pEC50 (at Orexin receptor type 2; in experiment [1]) were 5.66 and 5.61, respectively.
As to `CC[C@H](C)[C@H](NC(=O)CNC(=O)[C@H](C)NC(=O)[C@H](C)NC(=O)[C@H](Cc1cnc[nH]1)NC(=O)[C@H](CC(N)=O)NC(=O)CNC(=O)[C@H](C)NC(=O)CNC(=O)[C@@H]1CCCN1C(=O)[C@H](CC(C)C)NC(=O)[C@H](CC(C)C)NC(=O)[C@H](CCC(=O)O)NC(=O)[C@@H](N)Cc1ccc(O)cc1)C(=O)N[C@@H](CC(C)C)C(=O)N[C@H](C(=O)N[C@@H](CC(C)C)C(N)=O)[C@@H](C)O` (H-YELLPGAGNHAAGILTL-NH2), in the experiment filed under Homo sapiens, the Ratio EC50 came out at 1.7. The figures for the negative logarithm of the EC50 (pEC50) (at Orexin receptor type 2; in experiment [1]) were 5.70 and 5.92, respectively.

A word on the pEC50: it is −log10 of the EC50, conventionally taken in molar units.
